Calls of active or inactive are those of the source. The calls are words filed in the database; no cut-off is given here.
Assays:
in vivo [1] = settings: black6 (printed 'balck6'), mouse, lung, ip, 10 mg/kg
in vivo [2] = settings: black6 (printed 'balck6'), mouse, brain, ip, 10 mg/kg
[3] = Solubility of the compound in PBS buffer; format: physicochemical
Phospholipase D2 [4] = molecular target: T1, Phospholipase D2 (Homo sapiens, UniProt O14939); settings: U-87MG ATCC
[5] = Cytotoxicity against human U87MG cells assessed as cell viability up to 10 uM by WST-1 assay in presence of 10% FBS relative to control; format: cell-based; settings: u-87mg atcc
In short: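 U87-MG cells in 10% FBS were exposed to compound at concentrations up to 10 μM. Viability was compared with DMSO vehicle.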

[6] = Stability of the compound in PBS buffer up to 48 hrs; format: physicochemical
Phospholipase D1 = molecular target: T2, Phospholipase D1 (Homo sapiens, UniProt Q13393); experiment: Inhibition of PLD1 in human Calu-1 cells assessed as deuterated 1-butanol incorporation pretreated for 5 mins prior to substrate addition measured after 30 mins by mass spectrometry
T2 sequence (Q13393 whole entry): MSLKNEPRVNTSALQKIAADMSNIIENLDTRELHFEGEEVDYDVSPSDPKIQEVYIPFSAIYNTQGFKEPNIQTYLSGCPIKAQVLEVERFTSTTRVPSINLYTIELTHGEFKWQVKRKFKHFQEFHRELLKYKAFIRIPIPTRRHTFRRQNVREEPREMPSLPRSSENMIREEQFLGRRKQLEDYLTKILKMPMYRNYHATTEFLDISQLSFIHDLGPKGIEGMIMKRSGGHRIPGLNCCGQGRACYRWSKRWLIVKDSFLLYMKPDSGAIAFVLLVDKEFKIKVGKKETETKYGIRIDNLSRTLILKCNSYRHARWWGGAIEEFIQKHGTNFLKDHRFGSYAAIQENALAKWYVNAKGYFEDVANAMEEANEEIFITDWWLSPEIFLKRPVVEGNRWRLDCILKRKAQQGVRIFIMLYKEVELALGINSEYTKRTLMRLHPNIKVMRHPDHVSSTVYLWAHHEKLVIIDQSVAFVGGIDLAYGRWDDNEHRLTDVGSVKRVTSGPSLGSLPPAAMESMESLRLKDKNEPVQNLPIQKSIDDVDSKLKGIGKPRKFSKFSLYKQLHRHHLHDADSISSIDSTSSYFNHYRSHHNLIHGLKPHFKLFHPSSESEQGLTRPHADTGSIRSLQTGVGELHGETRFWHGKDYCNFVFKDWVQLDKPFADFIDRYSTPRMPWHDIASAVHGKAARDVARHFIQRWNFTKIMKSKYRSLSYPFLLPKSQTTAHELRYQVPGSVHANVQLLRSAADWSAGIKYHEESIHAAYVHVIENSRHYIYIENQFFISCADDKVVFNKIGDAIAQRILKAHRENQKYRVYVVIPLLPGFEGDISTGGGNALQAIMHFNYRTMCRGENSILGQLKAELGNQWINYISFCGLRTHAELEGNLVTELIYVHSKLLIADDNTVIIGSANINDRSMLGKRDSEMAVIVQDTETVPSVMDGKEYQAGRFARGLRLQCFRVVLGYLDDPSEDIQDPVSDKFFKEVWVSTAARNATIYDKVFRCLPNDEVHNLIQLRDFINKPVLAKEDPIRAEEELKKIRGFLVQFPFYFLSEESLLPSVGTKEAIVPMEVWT

Phospholipase D2 [7] = molecular target: T1, Phospholipase D2; experiment: Inhibition of GFP-tagged PLD2 in human HEK293 cells assessed as deuterated 1-butanol incorporation pretreated for 5 mins prior to substrate addition measured after 30 mins by mass spectrometry
U-87 MG = experiment: Increase in caspase 3/7 activation in human U87MG cells after 6 to 72 hrs under serum free conditions; format: functional, cell-based; settings: U-87MG ATCC
hERG (KCNH2) = hERG (KCNH2) (Homo sapiens, UniProt Q12809); experiment: Inhibition of human ERG at 10 uM by radioligand binding assay
Sequence of hERG (KCNH2) (Q12809 whole entry): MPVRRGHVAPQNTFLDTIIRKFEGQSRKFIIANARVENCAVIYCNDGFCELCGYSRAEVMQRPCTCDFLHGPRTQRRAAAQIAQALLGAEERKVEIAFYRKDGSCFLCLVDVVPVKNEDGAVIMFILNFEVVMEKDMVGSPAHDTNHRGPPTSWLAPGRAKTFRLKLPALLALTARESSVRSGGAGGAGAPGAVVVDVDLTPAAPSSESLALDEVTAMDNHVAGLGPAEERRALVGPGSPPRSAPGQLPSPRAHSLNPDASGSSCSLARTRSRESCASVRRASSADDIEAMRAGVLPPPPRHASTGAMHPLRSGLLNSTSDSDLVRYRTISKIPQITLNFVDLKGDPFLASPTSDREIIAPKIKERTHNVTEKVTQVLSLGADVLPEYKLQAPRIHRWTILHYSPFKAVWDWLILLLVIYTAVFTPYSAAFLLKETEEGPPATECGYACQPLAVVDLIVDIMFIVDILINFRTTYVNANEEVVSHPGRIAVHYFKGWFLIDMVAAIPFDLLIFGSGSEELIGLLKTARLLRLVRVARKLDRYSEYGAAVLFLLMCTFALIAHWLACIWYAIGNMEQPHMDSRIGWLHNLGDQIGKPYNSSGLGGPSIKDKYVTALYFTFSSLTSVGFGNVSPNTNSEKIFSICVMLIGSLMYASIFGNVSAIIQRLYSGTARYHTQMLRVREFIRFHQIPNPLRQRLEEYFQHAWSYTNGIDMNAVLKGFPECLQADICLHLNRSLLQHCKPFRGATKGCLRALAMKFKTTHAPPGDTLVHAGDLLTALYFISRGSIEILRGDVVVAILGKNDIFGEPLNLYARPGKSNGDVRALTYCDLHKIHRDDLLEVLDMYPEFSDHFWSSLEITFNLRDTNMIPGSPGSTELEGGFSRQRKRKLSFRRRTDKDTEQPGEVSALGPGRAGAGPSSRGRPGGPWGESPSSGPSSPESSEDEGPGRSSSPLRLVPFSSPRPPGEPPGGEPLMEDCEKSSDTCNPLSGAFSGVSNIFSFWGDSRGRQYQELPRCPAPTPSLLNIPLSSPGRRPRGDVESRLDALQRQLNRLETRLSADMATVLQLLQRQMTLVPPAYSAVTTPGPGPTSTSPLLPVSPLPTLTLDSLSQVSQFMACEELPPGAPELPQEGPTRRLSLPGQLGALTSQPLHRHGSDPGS

T1 sequence (O14939 whole entry): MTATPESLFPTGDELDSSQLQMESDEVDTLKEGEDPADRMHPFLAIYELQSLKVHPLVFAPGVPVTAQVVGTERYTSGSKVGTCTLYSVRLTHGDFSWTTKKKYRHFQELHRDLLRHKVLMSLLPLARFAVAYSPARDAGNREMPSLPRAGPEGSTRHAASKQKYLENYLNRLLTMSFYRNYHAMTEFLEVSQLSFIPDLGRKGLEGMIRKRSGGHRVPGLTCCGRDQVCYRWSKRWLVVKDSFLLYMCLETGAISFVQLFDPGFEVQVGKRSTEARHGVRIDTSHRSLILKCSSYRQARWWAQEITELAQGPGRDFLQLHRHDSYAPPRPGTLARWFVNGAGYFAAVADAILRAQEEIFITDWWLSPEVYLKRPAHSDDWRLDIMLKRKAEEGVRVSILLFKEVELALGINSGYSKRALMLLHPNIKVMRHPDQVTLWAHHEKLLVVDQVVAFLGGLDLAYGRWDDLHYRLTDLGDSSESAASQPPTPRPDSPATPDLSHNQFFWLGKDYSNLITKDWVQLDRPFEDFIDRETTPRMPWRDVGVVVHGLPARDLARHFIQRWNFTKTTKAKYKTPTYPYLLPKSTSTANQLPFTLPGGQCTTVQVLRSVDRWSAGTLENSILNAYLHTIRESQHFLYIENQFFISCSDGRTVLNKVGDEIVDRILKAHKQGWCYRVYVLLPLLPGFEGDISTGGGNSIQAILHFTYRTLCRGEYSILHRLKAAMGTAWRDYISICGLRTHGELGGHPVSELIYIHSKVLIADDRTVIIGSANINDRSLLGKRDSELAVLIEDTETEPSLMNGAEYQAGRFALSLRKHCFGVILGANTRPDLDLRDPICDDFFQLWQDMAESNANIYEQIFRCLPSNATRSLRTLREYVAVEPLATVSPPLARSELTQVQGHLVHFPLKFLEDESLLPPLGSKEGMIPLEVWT

SMILES	IC50 (Phospholipase D1)	IC50 (Phospholipase D2 [7])	further results
O=C(NCCN1CCC2(CC1)C(=O)NCN2c1cccc(F)c1)c1ccc(F)c(F)c1			AUC at 6 h (in vivo [1]): 4.61 µM·h; AUC at 6 h (in vivo [2]): 0.08 µM·h; solubility [3]: soluble; inhibition (Phospholipase D2 [4]): Dose-dependent effect; Activity [5]: Non-toxic; Stability [6]: Stable
C[C@@H](CN1CCC2(CC1)C(=O)NCN2c1cccc(F)c1)NC(=O)c1ccc(F)cc1	20 nM	35 nM	
C[C@H](CN1CCC2(CC1)C(=O)NCN2c1cccc(F)c1)NC(=O)c1ccc(F)cc1	760 nM	1060 nM	
C[C@@H](CN1CCC2(CC1)C(=O)NCN2c1cccc(F)c1)NC(=O)c1ccc(F)c(F)c1	86 nM	120 nM	
O=C(NCCN1CCC2(CC1)C(=O)NCN2c1cccc(F)c1)c1ccc(F)cc1		350 nM	
Cc1cccc(N2CNC(=O)C23CCN(C[C@H](C)NC(=O)c2ccc(Br)cc2)CC3)c1			Activity (U-87 MG): Active; solubility [3]: soluble; Activity [5]: Non-toxic; Stability [6]: Stable; inhibition at 10 µM (hERG (KCNH2)): > 50%
C[C@H](CN1CCC2(CC1)C(=O)NCN2c1cccc(F)c1)NC(=O)c1ccc(Br)cc1		800 nM	
O=C(NCCN1CCC2(CC1)C(=O)NCN2c1cccc(F)c1)c1ccc(Br)cc1	1540 nM	200 nM	
C[C@H](CN1CCC2(CC1)C(=O)NCN2c1cccc(F)c1)NC(=O)c1ccc(F)c(F)c1	1400 nM	3450 nM	

Source: ChEMBL document CHEMBL2321744 (J Med Chem, 2013)
